In the EternaBench riboswitch data:

Test system: MS2 coat protein
Assay: apparent Kd, MS2 coat protein; higher = weaker binding; RNA-MaP array; FMN 200 µM where present
Method in brief: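 Two titrations, one without ligand and one with constant ligand, were run with SNAP-549-labelled MS2 coat protein from 0.7 or 1.5 nM, doubling to 3 µM. The targets were designs transcribed by stalled E. coli RNA polymerase on Illumina sequencing-chip clusters, in 100 mM Tris-HCl pH 7.5, 80 mM KCl, 4 mM MgCl2, BSA, DTT, yeast tRNA and Tween-20. The apparent Kd is the median of filtered per-cluster binding-curve fits, with green signal normalised to red-channel RNA signal and control-cluster median Fmax.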

[1] = designed as: OFF switch for flavin mononucleotide, no ligand
[2] = ligand present: flavin mononucleotide, designed as: OFF switch for flavin mononucleotide
[3] = designed as: ON switch for flavin mononucleotide, no ligand
[4] = ligand present: flavin mononucleotide, designed as: ON switch for flavin mononucleotide

Sequence	apparent Kd [1] [nM]	apparent Kd [2] [nM]	apparent Kd [3] [nM]	apparent Kd [4] [nM]
GUUUACGCGGAAGGAUAUACAUUUGACAUCUUGAUGCGCGCAAUACUCACAUGAGGAUCACCCAUGUAGAAGGUCUGCGAAAGA	15.1	24.9		
GUUUUUCCUCAUGUACAUGAGGAACAUGAGGAUCACCCAUGUAGAAGGAAUUCCCUUAAAUUAAGUUAGGAUAUACAUAUAUUU	107	77.4		
AGAGAAUACUCAGGAUAUCUGAAUAGAAAGAGAAGAGAAGGGAGACAUGAGGAUCACCCAUGUGAAGUCUUGAGACUACAUGGU	366	426		
UCACGGGAUUGAGGAUAUAUAUGAAUUUUUUUUAUAGAAGGCAAAAUGUUAGAUUAUUCACUAUACAUGAGGAUCACCCAUGUU	26.9	24.2		
UUGGAGUACGUAGGAUAUGUAGGAUAUUCCUACAUGAGGAUCACCCAUGUUAGCAUGGAAGAAGGACAGAAGGACGUGCUCCAU			1120	15.1
AUUUAAUUUAGCGAGAUCACAUGAGGAUCACCCAUGUAUAUAUAGGAUAUCAGCUCGAAUAGAGCUGAGAAGGAUAUAUACCGC	90.3	157		
AAUAACAGAGGAUAUACUAUUUUAUGUGUUUGUUGUUUUAAACAUGAGGAUCACCCAUGUAGAAGGCUGAAUAA	21	26		
GUCAGCUCGUGAGGAUAUACAUGUGCUGGAUACAGCACUAUUAAGAUCACAUGAGGAUCACCCAUGUAGAAGGCACGAGCUGAU	49.5	643		
AAGUCACAUGAGGAUCACCCAUGUCGUAAACGAUGAGGAUAUAGGAACGAAAGAAAAAAACUAGAAGGUAUAACAA			52.2	52
UACGUACAGAAGUACGCCGGGUCCAGAAGGGACAUGAGGAUCACCCAUGUACCGUUGAUUGCUUGUCAGGAUAUGGACCCGGCC	7.1	27.4		
ACUAGAUGCGUGCAAUAACACAUGAGGAUCACCCAUGUGACACAGGAUAUAACCAGAUCAGAAAGUUAGAAGGGUGAGCACGCA			29.6	18.9
ACAUGAGGAUCACCCAUGUUCACAUAGGAUAUUGAUUUUAUUGGUUUUAGAAUAGUAAUUAACCUCAAGAAGGAUGCCAGUUCU			14	11.2
UCAUUUUCCACAGGAUAUAUUCAUAUACAGUUGUUUGGCUCUUACAUGUUAGUAGAAGGGUGCAACAUGAGGAUCACCCAUGUA			362	186
GCACGAGACUAAGGAUAUGGUGUAUCUACAUGAAACAUGAGGAUCACCCAUGUAGUAAGUAUGAUUCAGAAGGUAGAGACGUGC			49.7	23
ACAUGAGGAUCACCCAUGUGAUGAUCUUCCAUGUCAUAUUUCAGAAGGCACGCAUCUUUAAUGAGUGAGGAUAUGGAAUAUGCG	674	410		
UGCCGUGUACAGAAGGGCGACAUGAGGAUCACCCAUGUCUCCUUGUUGGUCGUAGGAUAUGUACCGUGGCUCUCUACUGUGGGA	5.47	6.75		
UAUUAGAUCCGAGGAUAUCCUUUUUUCUUACAUGAGGAUCACCCAUGUAAAGGGAUUGAGUUGUAGGAGAAGGCGGAUUUAGUU			33.4	15.1
UCGGCGCGAGGAUAUACGGUUGCUUUUUAGGGUCGUGGCGUACAUGAGGAUCACCCAUGUAGAAGGCGCGCCGC	16.1	30.2		
AUAUAUACCCAGAAGGUGCCAGCGAGAGCUGCACAUGAGGAUCACCCAUGUUGUCGGUGACGACGCAAGGAUAUGGGUAUAUAU			25.2	7.86
GUAUUAAAGAUCCAUUUAUACAACAUGAGGAUCACCCAUGUGCAGGAUAUCGUGUGUUUUUUAUUCGAGAAGGGCAAAUUCAUU	37	85.2		
UGUCCACAUGAGGAUCACCCAUGUGAGGAUAUCCAUAAACACAUCGUAUGUGUAUUAUGGAGAAGGCACACACA	16.1	21.9		
AUAAAAGUAGGAUAUUGACUGAUCGACAUGAGGAUCACCCAUGUGGUGCUGUGCGGUAUUCAAGAAGGGCUAAAAU	21.8	32.2		
UUUUAAUAAGAGAAGGAGCACUUCAUGAGGAUCACCCAUGUGUUAGUAGUUAGGAUAUUUAAUAACAUGAGGAUCACCCAUGUC			159	123
AAGGAUCGAGGAUAUACAUAGAUACAGAUACAUGUAGACCUACAUGAGGAUCACCCAUGUAGAAGGCGAUCAUA	18.8	33.7		
AUUUGAAUCGUAGGAUAUCGCUUAAAUUUAACACGAGAAGGACGAACAUGAGGAUCACCCAUGUAUCAUGGUGUAGAUAAUUUG	82.5	353		
GUGAGGUCAGGAUAUGCAUGGCGGGACUUGCGUCGUGGCGUGCAGAAGGGACAUGAGGAUCACCCAUGUGGAGG	225	302		
UUGGGUUUGGGAGGAUAUGGGUAAAAUAAAGUACUAGAAGGCUUAAAUUAUUUUAUAGUUGUAUUACAUGAGGAUCACCCAUGU			13.6	10.4
UUCGUGCAGCGUUGCUGUACGCGUACAUGAGGAUCACCCAUGUAGGAUAUGGUACGCUUUGCGUGCUAGAAGGAUAUGGAGAGG	15.2	18.9		

Sequence	apparent Kd [1] [nM]	apparent Kd [2] [nM]	apparent Kd [3] [nM]	apparent Kd [4] [nM]
GCAGCGCCUGACAUGAGGAUCACCCAUGUUAAAUUGUUAAGUCAGGAUAUAGUCUAGAAACUAGACUAGAAGGGAUAUGCUGCU			9.96	8.57
AUGUUACAUGAGGAUCACCCAUGUGAGGAUAUGUGUAUCCCUAAAAAAGUGUGGGACCAUAGAAGGCACUUGGA	62.9	98.1		
UGAGUGCUGCGAGGAUAUACAUGAGGAUCACCCAUGUAAAUGUGUGAGGCUUUGCCUCACACAAUGUAGAAGGCGCAGUACUCU	14.5	17.2		
AACAGCUCGUCAGGAUAUAUUUUCCUUUUAUGUAUUUAUGUACAUGAGGAUCACCCAUGUUGAUAGUAGAAGGGACGAGCUGAA	13.8	34.4		
UCAGAAGUCACAGGAUAUCCGGCGUAGCACACAGGAGAAGGGUGAUCACGAGCACAUGAGGAUCACCCAUGUGACAUUUGUGGG			53.6	27.5
AAAACAUGAGGAUCACCCAUGUAUAGAUCGGUUAAUAGAAGUGAGGAUAUGCUUAAAAUAAGGUAGCAGAAGGCACUGGGUACA			23.9	25.1
GUUUAGUGAGGAUAUGUGGCAUCGAUCGAGCGCGGUCGGCUACAGAAGGCACAUGAGGAUCACCCAUGUUUCUC	39.5	413		
UAUAUAUAGUAAGGAUAUGUAAUUAUUUCAUAAACAGAAGGUACUGACAUGAGGAUCACCCAUGUUUUAGUGUGGGCAUGUAGA	79.8	108		
UUGGCUAAACCUCAGAGUACCACAUGAGGAUCACCCAUGUGGAGAAGGGACUUUGUACCGUUGAGUCAGGAUAUUCAUUGGGUA	5.17	7.35		
UCUGCUCGAGGAUAUACAUGAGGAUCACCCAUGUAUCCCAGAAGCAUGGCCUCAGGAUGUAGAAGGCGACGCUA	14.1	18.5		
AUACAUGAGGAUCACCCAUGUUACUGGGUCUUAAUAGAACGUAGAAGGAUGAUUUUAUAAAUAACAUAGGAUAUACAAUAUUGU	181	105		
AAAGUUGGUAGGCCCUCGGAACAUGAGGAUCACCCAUGUAAGGAGGAUAUGCCCGGUACCCGCUGGUAGAAGGCCUUAUAAGAA	7.46	23.5		
CUUAUGUGAGGAUAUCAGUAGUAAUACAAUAGUAUUACUACUGAGAAGGCACAUGAGGAUCACCCAUGUUCUUC	134	36.9		
UGUCAGAUGGUAGGAUAUCCAUAUCGCGUGUCCCUUUCCUAACAUGAGGAUCACCCAUGUCGGUGGGAGAAGGGCCGUAUGGUG	13.2	12.1		
GGUUUGCGGCAGGAUAUCCAUCCGCGGUAUGGUGGAGAAGGGCUGACAUGAGGAUCACCCAUGUGCGUCCUGGG	26.6	38.4		
UGAUCGAGAGAUCUUAGAUUCUGGUAGGAUAUACAUUAUAAAAGCUUUACAUGAGGAUCACCCAUGUAGAAGGACUAGAGUCUA		7.92		
AACAUGUCAGGAUAUGCGAAGGCGUCUGACAGACGAGGCUAGCAGAAGGGACAUGAGGAUCACCCAUGUAAAAA	98.9	129		
CCAGAGGAGUAGGAUAUAGGCCGCCAUCGGCGCCUAGAAGGGCUCACAUGAGGAUCACCCAUGUGAUGUUAGUU	17.5	20		
GCCAUGCUGGUGACGGAUAACACAUGAGGAUCACCCAUGUACAGAAGGCGGAAUUAGCGUAGGACCGAGGAUAUGUGCGUGAGG	30.8	42.3		
UAUGUAUUCGUAGGAUAUCCGUUGAGACCGUGUGGAGAAGGACGAACAUGAGGAUCACCCAUGUGUCAUGGUGUAGACAAUUUU	65.5	220		
CUGUUCCAUGUAGGAUAUGCAUAUUCUCAUUAUGCAGAAGGACAUGAGGAUCACCCAUGUAUGUUAUUAUCAUAUGUUACAUGU	34.3	241		
AUUUAGUGAGGAUAUGUGGCUUCGAUCGUGAGAUCGAGGCUACAGAAGGCACAUGAGGAUCACCCAUGUUCCUU	13.2	55.9		
GCUGUGGCAUGAGGAUAUGGUCACGUUUCGUGACCAGAAGGCAUGUCAAUAGACAUGAGGAUCACCCAUGUAGUUAACACAGCA			497	41.9
AGUUUAUAUCGAGGAUAUAAGUCUAGGACAUGAGGAUCACCCAUGUAUGUCUUAGAAGGCGAUAUAAACAGCCUGUUACAGGCA			31.5	7.04
ACUUAUAGAGGAUAUACAGUAUAUUACAUGAGGAUCACCCAUGUUCUUCAAUGUAUAUAUGUAGAAGGCUAAGGAA	206	541		
CCUCAACAGUAGGAUAUCAUCAAACUAUUGUGAUGAGAAGGACUGACAUGAGGAUCACCCAUGUUGACGUGAUA	63.4	51.7		
UGUGGGUCCGUUAGGAUAUUUACAGGCAUGCCUGUAAAGAAGGAACAUGAGGAUCACCCAUGUUUGACAAAUUU	16.9	39.8		
